Source: PubChem BioAssay
Sampled rows, rich in hits. Any-hit rate of the full collection: about 2.4%.
M18AAP inhibitor = PfM18AAP inhibitors, malaria aminopeptidase, primary screen, biochemical, QFRET, recombinant enzyme; AID 1822, 2009; H-Glu-NHMec fluorogenic cleavage; M18 aspartyl aminopeptidase (Plasmodium falciparum 3D7); inhibition, % at 7.35 µM; 1.2% of 290,000 active;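 active = inhibition above the campaign mean inhibition over all tested compounds plus 3 SD, cut at about 28% in these data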;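 also: 0% = plate median of test compound wells and 100% = 2 mM ZnCl2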
PfGluPho inh = PfG6PD enzyme inhibitors, primary screen, biochemical, fluorescence intensity, uHTS; PfGluPho enzyme, NADPH resazurin-diaphorase fluorescence; glucose-6-phosphate dehydrogenase-6-phosphogluconolactonase (Plasmodium falciparum 3D7); inhibition, % at 20 µM; 0.78% of 350,000 active;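 active = inhibition reaching at least a set limit at 20 µM in the primary screen, cut at about 59% in these data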;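 also: 0% = DMSO wells with substrate and 100% = DMSO wells lacking glucose-6-phosphate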
A3G deaminase = APOBEC3G DNA deaminase inhibitors, primary screen, biochemical, fluorescence, single-stranded DNA substrate, uHTS. 0.28% of 330,000 active. inhibition, % at 20 µM. recombinant A3G, ssDNA deamination FAM/TAMRA fluorescence;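 active = inhibition of at least 40% at 20 µM, with no more than 30% in the related APOBEC3A deaminase screen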;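 also: plate controls were DMSO wells with A3G for no effect and wells lacking A3G enzyme for full effect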
Target sequence (Q9HC16 whole entry, looked up): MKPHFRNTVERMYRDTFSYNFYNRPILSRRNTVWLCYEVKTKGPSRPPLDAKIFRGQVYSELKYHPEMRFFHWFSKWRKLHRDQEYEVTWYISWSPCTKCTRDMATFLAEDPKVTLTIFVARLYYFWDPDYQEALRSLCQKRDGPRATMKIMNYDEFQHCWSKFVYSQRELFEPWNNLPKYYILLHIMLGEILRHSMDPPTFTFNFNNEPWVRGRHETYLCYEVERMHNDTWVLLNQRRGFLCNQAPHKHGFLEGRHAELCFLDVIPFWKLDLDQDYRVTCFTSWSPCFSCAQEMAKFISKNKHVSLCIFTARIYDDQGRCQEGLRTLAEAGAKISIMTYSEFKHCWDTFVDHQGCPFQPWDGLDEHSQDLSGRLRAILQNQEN
HKDC1 inhibitor = HKDC1 hexokinase inhibitors, primary screen, biochemical, fluorescence, uHTS; inhibition, % at 20 µM; AID 493160, 2011; recombinant HKDC1, G6PDH/diaphorase resazurin coupled fluorescence; 0.16% of 340,000 active; Q2TB90;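 active = inhibition above about 35% when tested at 20 µM, limit read from the data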;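 also: plate controls were DMSO wells with enzyme for no effect and DMSO wells lacking enzyme for full effect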
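Assay system: in-house recombinant HK5 (HKDC1) enzyme. Input: HKDC1 at 5 µg/mL. Medium: Tris pH 8.0 buffer with MgCl2, Tween-20, BSA, BME. Dosing: single 20 µM dose. Schedule: 90 min reaction incubation at room temperature, dark. Signal: resazurin-to-resorufin fluorescence via G6PDH and diaphorase coupling, 525/613 nm. Controls: DMSO-enzyme wells negative, buffer-substituted wells positive.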
UBC9 SUMO inh = inhibitors of in vitro SUMOylation cascade, primary screen, biochemical, HTRF, uHTS; HTRF SUMOylation assay, SAE1/SAE2 + UBC9; AID 2006, 2009; SUMO-conjugating enzyme UBC9 (Homo sapiens), P63279; inhibition, % at 35 µM; 0.36% of 290,000 active; in the data active = inhibition above about 50%, passing the limit was not always enough
A3A deaminase = APOBEC3A ssDNA deaminase inhibitors, primary screen, selectivity assay for APOBEC3G inhibitor project, biochemical, FAM/TAMRA oligo cleavage fluorescence. recombinant A3A, FAM/TAMRA ssDNA deamination fluorescence. AID 493011, 2011. inhibition, % at 20 µM. 0.41% of 330,000 active;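 active = at least 40% inhibition at 20 µM here, with at most 30% in a related deaminase screen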;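 also: plate controls were A3A with DMSO for no effect and wells lacking A3A enzyme for full effect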
A3A conf = APOBEC3A deaminase inhibitors, retest, confirmation, selectivity assay for APOBEC3G inhibitor project, biochemical, single concentration, fluorescence readout | shares compounds with A3A deaminase | recombinant A3A, ssDNA deaminase UDG fluorescence assay | inhibition, % at 20 µM | 63% of 1,400 active | AID 493151, 2011;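 active = inhibition reaching a set limit, 80% of the first screen's cutoff, at 20 µM in any replicate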;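 also: plate controls were DMSO wells with A3A for no effect and wells lacking A3A enzyme for full effect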
UDG A3A counter = E. coli UDG inhibitors, confirmation, counter-screen for APOBEC3A inhibitor project, biochemical, single concentration, fluorescence, FAM/TAMRA oligo. shares compounds with A3A deaminase. UDG counterscreen, FAM/TAMRA uracil oligo fluorescence. inhibition, % at 20 µM. 1,000 tested, under 10 active; call rule not given here
* marks the source's active call; other numbers are inactive results.

How did CCNc1ccc(Br)cc(C(=O)/C=C/c2ccc3c(c2)OCO3)c1=O do in these assays?
M18AAP inhibitor: 16; PfGluPho inh: 33; A3G deaminase: 28; HKDC1 inhibitor: 21; UBC9 SUMO inh: 22; A3A deaminase: 46*; A3A conf: 19*; UDG A3A counter: -4

How did COc1ccc(CCNC(=O)C(C)Sc2ccccc2)cc1OC (stereo unspecified) do in these assays?
M18AAP inhibitor: 2; PfGluPho inh: -1; A3G deaminase: -1; HKDC1 inhibitor: -2; UBC9 SUMO inh: 22; A3A deaminase: 4

Results for O=C(CC1(O)C(=O)Nc2ccccc21)c1ccc2c(c1)OCO2 (stereo unspecified) ?
M18AAP inhibitor: 11; PfGluPho inh: -2; A3G deaminase: -2; HKDC1 inhibitor: -10; UBC9 SUMO inh: 13; A3A deaminase: 79*; A3A conf: 4; UDG A3A counter: 0

How did COC(=O)C1=C(C)N(Cc2ccccc2)C(=NCc2cc(OC)c(OC)c(OC)c2)N[C@H]1c1ccc(Br)cc1 do in these assays?
PfGluPho inh: 14; A3G deaminase: 18; HKDC1 inhibitor: 14; A3A deaminase: 46*; A3A conf: 60*; UDG A3A counter: -10

How did O=C(NCc1ccccc1Cl)c1cc(=O)[nH]c2ccccc12 do in these assays?
M18AAP inhibitor: 0; PfGluPho inh: -21; A3G deaminase: 3; HKDC1 inhibitor: -3; UBC9 SUMO inh: 12; A3A deaminase: 52*; A3A conf: 15

How did Cc1ccc(S(=O)(=O)N2CCOCC2)cc1NC(=O)CN1CCN(C)CC1 do in these assays?
PfGluPho inh: 3; A3G deaminase: -5; HKDC1 inhibitor: -4; A3A deaminase: -2

How did Cc1ccccc1NC(=O)C1c2cccc[n+]2CC(=O)N1c1c(C)cccc1C (stereo unspecified) do in these assays?
M18AAP inhibitor: 1; PfGluPho inh: 19; A3G deaminase: 17; HKDC1 inhibitor: 6; UBC9 SUMO inh: 6; A3A deaminase: 40*; A3A conf: 18

How did CCn1ncc2c1C(=O)NC1c3ccccc3C(=O)N21 (stereo unspecified) do in these assays?
M18AAP inhibitor: -6; PfGluPho inh: -5; A3G deaminase: 2; HKDC1 inhibitor: -5; UBC9 SUMO inh: 19; A3A deaminase: 1

How did OCCN(C=NC1=NN(c2cccc(C(F)(F)F)c2)CC1)CCO do in these assays?
M18AAP inhibitor: 5; PfGluPho inh: 14; A3G deaminase: -7; HKDC1 inhibitor: -2; UBC9 SUMO inh: 7; A3A deaminase: -1

What do the screens show for `C/C(=N\NC(=O)c1cc(-c2cccc(OC(C)C)c2)nc2ccccc12)c1cccnc1`?
M18AAP inhibitor: 2; PfGluPho inh: 14; A3G deaminase: -8; HKDC1 inhibitor: 4; UBC9 SUMO inh: 0; A3A deaminase: -1

How did COc1ccc(CCCC(=O)NCCc2ccccc2)c(C)c1 do in these assays?
M18AAP inhibitor: -6; PfGluPho inh: -1; A3G deaminase: 6; HKDC1 inhibitor: -5; UBC9 SUMO inh: 8; A3A deaminase: 41*; A3A conf: 12

Results for CCOC(=O)N1CCN(C(=O)CCSc2ccc(Cl)cc2)CC1 ?
M18AAP inhibitor: -1; PfGluPho inh: -5; A3G deaminase: -7; HKDC1 inhibitor: 0; UBC9 SUMO inh: 9; A3A deaminase: -8
